Positions count from the first letter of the chain named. In names and notes the source's numbering stands. One block for each molecule: values may come before it.
Experiments:
Escherichia coli [1] = assay: Activity of Escherichia coli KDPG aldolase
Procedure, shortened: (§1)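 Wild-type KDPG aldolase activity toward KDPG (0.2×–5× KM) was read through a coupled L-lactate dehydrogenase system: 20 mM HEPES pH 7.0, 0.42 mM NADH, 105 U LDH. Aldolase was added to start the reaction, NADH loss was followed at 340 nm for 5 min, and Michaelis–Menten fits gave the parameters.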

Escherichia coli [2] = assay: Ratio of kcat to Km of Escherichia coli KDPG aldolase; procedure, shortened: as §1
[3] = test system: T1, KHG/KDPG aldolase (Escherichia coli (strain K12)), P0A955 [T161V]; assay: Ratio of kcat to Km of Escherichia coli KDPG aldolase T161V mutant
T1 sequence (whole entry): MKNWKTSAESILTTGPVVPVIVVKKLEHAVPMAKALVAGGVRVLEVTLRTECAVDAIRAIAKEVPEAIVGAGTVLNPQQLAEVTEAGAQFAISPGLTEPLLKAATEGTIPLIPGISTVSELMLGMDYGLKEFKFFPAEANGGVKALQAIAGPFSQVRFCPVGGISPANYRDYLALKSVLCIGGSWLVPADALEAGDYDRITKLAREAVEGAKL
Procedure, shortened: (§2)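 KDPG aldolase T161A or T161V mutants were expressed from the pET plasmid in DF71 (eda–) cells, induced with 1 mM IPTG at 25 °C for 16 h, and purified on nickel resin. Assays used 20 mM HEPES pH 7.0, 0.42 mM NADH, KDPG at 0.2×–5× KM and 105 U rabbit-muscle L-lactate dehydrogenase, started with enzyme. A340 was monitored for 5 min, and initial velocities were fitted to Michaelis–Menten.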

[4] = test system: T2, KHG/KDPG aldolase (Escherichia coli (strain K12)), P0A955 [T161A]; assay: Ratio of kcat to Km of Escherichia coli KDPG aldolase T161A mutant; procedure, shortened: as §2
T2 sequence (whole entry): T1 sequence (whole entry) with V161A

Escherichia coli [5] = assay: Activity of Escherichia coli KDPGal aldolase
Procedure, shortened: (§3)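 The enzyme started a coupled L-lactate dehydrogenase assay in 20 mM HEPES pH 7.0 with 0.42 mM NADH, KDPGal at 0.2×–5× KM and 105 U LDH. The A340 decrease was followed for 5 min. Initial slopes were fitted to Michaelis–Menten.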

Escherichia coli [6] = assay: Ratio of kcat to Km for Escherichia coli KDPGal aldolase; procedure, shortened: as §3
[7] = test system: T3, 2-dehydro-3-deoxy-6-phosphogalactonate aldolase (Escherichia coli (strain K12)), Q6BF16 [V154T]; assay: Ratio of kcat to Km for Escherichia coli KDPGal aldolase V154T mutant
T3 sequence (whole entry): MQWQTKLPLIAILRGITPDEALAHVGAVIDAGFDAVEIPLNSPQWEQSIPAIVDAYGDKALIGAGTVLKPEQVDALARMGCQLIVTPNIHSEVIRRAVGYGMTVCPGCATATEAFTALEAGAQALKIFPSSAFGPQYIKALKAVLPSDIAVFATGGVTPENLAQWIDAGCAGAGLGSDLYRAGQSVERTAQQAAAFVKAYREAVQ
Procedure, shortened: (§4)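 V154A or V154T KDPGal aldolase was made by Quikchange and expressed in DF71 (eda–) cells, with 1 mM IPTG induction at 25 °C for 16 h. It was nickel-affinity purified. Retro-aldol cleavage of KDPGal (0.2×–5× KM) was coupled to L-lactate dehydrogenase (105 U) in 20 mM HEPES pH 7.0 with 0.42 mM NADH. Aldolase was added last, and A340 loss was read over 5 min. Kinetic constants came from Michaelis–Menten fits of initial rates.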

[8] = test system: T4, 2-dehydro-3-deoxy-6-phosphogalactonate aldolase (Escherichia coli (strain K12)), Q6BF16 [V154A]; assay: Ratio of kcat to Km for Escherichia coli KDPGal aldolase V154A mutant; procedure, shortened: as §4
T4 sequence (whole entry): T3 sequence (whole entry) with T154A

[9] = substrate: O=C(O)C(=O)C[C@H](O)[C@@H](O)COP(=O)(O)O; assay: (§5) Activity of Escherichia coli KDPGal aldolase V154T mutant; procedure, shortened: as §4
[10] = substrate: O=C(O)C(=O)C[C@H](O)[C@H](O)COP(=O)(O)O; assay: as §5; procedure, shortened: as §4
[11] = substrate: O=C(O)C(=O)C[C@H](O)[C@@H](O)COP(=O)(O)O; assay: (§6) Activity of Escherichia coli KDPGal aldolase V154A mutant; procedure, shortened: as §4
[12] = substrate: O=C(O)C(=O)C[C@H](O)[C@H](O)COP(=O)(O)O; assay: as §6; procedure, shortened: as §4

Km (Escherichia coli [1]): 100 µM | kcat (Escherichia coli [1]): 80 s⁻¹ | Ratio (Escherichia coli [2]): 800 mM⁻¹ s⁻¹ | Ratio [3]: 0.07 mM⁻¹ s⁻¹ | Ratio [4]: 58 mM⁻¹ s⁻¹ | Km (Escherichia coli [5]): 1300 µM | kcat (Escherichia coli [5]): 1.4 s⁻¹ | Ratio (Escherichia coli [6]): 1.1 mM⁻¹ s⁻¹ | Ratio [7]: 0.1 mM⁻¹ s⁻¹ | Ratio [8]: 0.02 mM⁻¹ s⁻¹
Molecule: O=C(O)C(=O)C[C@H](O)[C@H](O)COP(=O)(O)O

Km (Escherichia coli [1]): 600 µM | kcat (Escherichia coli [1]): 1.7 s⁻¹ | Ratio (Escherichia coli [2]): 2.8 mM⁻¹ s⁻¹ | Ratio [3]: 0.1 mM⁻¹ s⁻¹ | Ratio [4]: 5 mM⁻¹ s⁻¹ | Km (Escherichia coli [5]): 200 µM | kcat (Escherichia coli [5]): 3.8 s⁻¹ | Ratio (Escherichia coli [6]): 19 mM⁻¹ s⁻¹ | Ratio [7]: 0.7 mM⁻¹ s⁻¹ | Ratio [8]: 1.3 mM⁻¹ s⁻¹
Molecule: O=C(O)C(=O)C[C@H](O)[C@@H](O)COP(=O)(O)O

B1: 2-dehydro-3-deoxy-6-phosphogalactonate aldolase (Escherichia coli (strain K12)), Q6BF16 V154T (protein)
chain: T3 sequence (whole entry)
Km [9]: 300 µM | kcat [9]: 0.2 s⁻¹ | Km [10]: 90 µM | kcat [10]: 0.01 s⁻¹

B2: 2-dehydro-3-deoxy-6-phosphogalactonate aldolase (Escherichia coli (strain K12)), Q6BF16 V154A (protein)
chain: T3 sequence (whole entry) with T154A
Km [11]: 400 µM | kcat [11]: 0.5 s⁻¹ | Km [12]: 300 µM | kcat [12]: 0.007 s⁻¹

— ChEMBL document CHEMBL1142378, “Characterization and crystal structure of Escherichia coli KDPGal aldolase” (Bioorg Med Chem, 2008)
